Biological target: T1, Neprilysin (Rattus norvegicus, UniProt P07861)
T1 sequence (P07861 whole entry): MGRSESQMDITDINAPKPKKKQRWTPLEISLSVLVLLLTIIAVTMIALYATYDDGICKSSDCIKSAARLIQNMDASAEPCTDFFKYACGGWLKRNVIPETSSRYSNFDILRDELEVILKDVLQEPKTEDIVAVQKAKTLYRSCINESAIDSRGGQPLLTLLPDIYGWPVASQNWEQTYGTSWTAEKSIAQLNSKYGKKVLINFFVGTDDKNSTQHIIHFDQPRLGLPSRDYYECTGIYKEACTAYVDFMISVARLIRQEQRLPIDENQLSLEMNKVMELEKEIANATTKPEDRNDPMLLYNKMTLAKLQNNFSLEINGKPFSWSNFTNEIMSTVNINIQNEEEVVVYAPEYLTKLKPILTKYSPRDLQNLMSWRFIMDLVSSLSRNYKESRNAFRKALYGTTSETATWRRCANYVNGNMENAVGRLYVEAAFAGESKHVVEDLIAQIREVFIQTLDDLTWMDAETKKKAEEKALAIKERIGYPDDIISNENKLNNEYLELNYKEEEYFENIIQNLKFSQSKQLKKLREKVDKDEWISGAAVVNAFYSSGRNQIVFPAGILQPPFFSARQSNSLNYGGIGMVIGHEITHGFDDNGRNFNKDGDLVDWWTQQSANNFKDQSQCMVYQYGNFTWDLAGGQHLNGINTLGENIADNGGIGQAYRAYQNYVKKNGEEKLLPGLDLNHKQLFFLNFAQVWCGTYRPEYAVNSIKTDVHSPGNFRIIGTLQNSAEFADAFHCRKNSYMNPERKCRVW
Assay: In vitro inhibition of Neutral endopeptidase (NEP) enzyme
Conditions: not given

Row | IC50 | SMILES
1 | 301 nM | COP(=O)(O)CNC(Cc1ccc(-c2ccccc2)cc1)C(=O)NCCC(=O)O (configuration not stated)
2 | 11 nM | O=C(O)CCCNC(=O)C(Cc1ccc(-c2ccccc2)cc1)NCP(=O)(O)O (configuration not stated)
3 | 3 nM | C[C@H](NC(=O)C(Cc1ccc(-c2ccccc2)cc1)NCP(=O)(O)O)C(=O)O (some centres not stated)
4 | 14 nM | O=C(O)CCNC(=O)C(Cc1ccc(-c2ccc(F)cc2)cc1)NCP(=O)(O)O (configuration not stated)
5 | 1150 nM | O=C(O)CCNC(=O)C(Cc1ccccc1)NCP(=O)(O)O (configuration not stated)
6 | 4 nM | O=C(O)CCNC(=O)C(Cc1ccc(-c2ccccc2)cc1)NCP(=O)(O)O (configuration not stated)
7 | 1000 nM | O=C(O)CCNC(=O)C(Cc1ccc(-c2ccccc2)cc1)NCP(=O)(O)OCc1ccccc1 (configuration not stated)
8 | 207 nM | O=C(O)CCNC(=O)C(Cc1ccccc1)CP(=O)(O)O (configuration not stated)
9 | 10 nM | O=C(O)c1ccc(NC(=O)C(Cc2ccc(-c3ccccc3)cc2)NCP(=O)(O)O)cc1 (configuration not stated)
10 | > 1000 nM | O=C(O)CCNC(=O)C(Cc1ccccc1)CP(=O)(O)OCCc1ccccc1 (configuration not stated)
11 | 1800 nM | O=C(O)CCNC(=O)[C@@H](Cc1ccc(-c2ccccc2)cc1)NCP(=O)(O)O
12 | 1.9 nM | O=C(O)CCNC(=O)[C@H](Cc1ccc(-c2ccccc2)cc1)NCP(=O)(O)O
13 | 2 nM | O=C(N[C@H](C(=O)O)c1ccccc1)C(Cc1ccc(-c2ccccc2)cc1)NCP(=O)(O)O (some centres not stated)
14 | 120 nM | CCOC(=O)CCNC(=O)C(Cc1ccc(-c2ccccc2)cc1)NCP(=O)(O)O (configuration not stated)
15 | > 1000 nM | O=C(O)CCNC(=O)C(Cc1ccccc1)OP(=O)(O)CCCCc1ccccc1 (configuration not stated)
16 | 5 nM | O=C(O)CNC(=O)C(Cc1ccc(-c2ccccc2)cc1)NCP(=O)(O)O (configuration not stated)
17 | > 1000 nM | O=C(O)CCNC(=O)C(Cc1ccccc1)OP(=O)(O)CCc1ccccc1 (configuration not stated)
18 | > 1000 nM | O=C(O)CCNC(=O)C(Cc1ccccc1)OP(=O)(O)CNC(=O)OCc1ccccc1 (configuration not stated)

Row | SMILES | IC50
19 | CCOP(=O)(CNC(Cc1ccc(-c2ccccc2)cc1)C(=O)NCCC(=O)O)OCC (configuration not stated) | > 1000 nM
20 | O=C(O)CCNC(=O)[C@H](Cc1ccc(-c2ccccc2)cc1)NCP(=O)(O)Oc1ccccc1 | 238 nM
21 | CC(C)C[C@H](NP(=O)(O)O[C@@H]1O[C@@H](C)[C@H](O)[C@@H](O)[C@H]1O)C(=O)N[C@@H](Cc1c[nH]c2ccccc12)C(=O)O [PHOSPHORAMIDON] | 27 nM

System: not listed separately
Assay: Ratio of maximum plasma concentration (C) measured ex vivo to that of IC50 of (10a or 10c) in rat treated intravenously with 10 mg/kg
Assay type: functional
Conditions: route intravenous
Procedure, shortened: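 Conscious rats, femorally catheterised 24 h earlier, dosed iv at 10 mg/kg. Arterial blood was sampled before and at intervals after dosing into EDTA, then centrifuged. Plasma was ultrafiltered through a 30 000 MW cutoff with 0.1 N HCl at 10 °C. Unbound active inhibitor in the ultrafiltrate was measured by GAAP/rat kidney membrane NEP assay and expressed relative to the IC50 of the active metabolite.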

Row | SMILES | Ratio
22 | O=C(O)CCNC(=O)[C@H](Cc1ccc(-c2ccccc2)cc1)NCP(=O)(OC1CCc2ccccc21)OC1CCc2ccccc21 (some centres not stated) | 41
23 | Cc1cc(C)cc(OP(=O)(CN[C@@H](Cc2ccc(-c3ccccc3)cc2)C(=O)NCCC(=O)O)Oc2cc(C)cc(C)c2)c1 | 149
24 | CCOC(=O)CCNC(=O)[C@H](Cc1ccc(-c2ccccc2)cc1)NCP(=O)(Oc1ccccc1)Oc1ccccc1 | 160
25 | Cc1ccc(OP(=O)(CN[C@@H](Cc2ccc(-c3ccccc3)cc2)C(=O)NCCC(=O)O)Oc2ccc(C)c(C)c2)cc1C | 40
26 | CCOC(=O)CCNC(=O)C(Cc1ccc(-c2ccccc2)cc1)NCP(=O)(OC(OC(=O)CC)C(C)C)OC(OC(=O)CC)C(C)C (configuration not stated) | 503
27 | CCOC(=O)CCNC(=O)C(Cc1ccc(-c2ccccc2)cc1)NCP(=O)(OCOC(=O)C(C)C)OCOC(=O)C(C)C (configuration not stated) | 535
28 | O=C(CCNC(=O)[C@H](Cc1ccc(-c2ccccc2)cc1)NCP(=O)(Oc1ccccc1)Oc1ccccc1)OC1CCc2ccccc21 (some centres not stated) | 69
29 | O=C(CCNC(=O)[C@H](Cc1ccc(-c2ccccc2)cc1)NCP(=O)(O)Oc1ccccc1)OCc1ccccc1 | 16
30 | O=C(O)CCNC(=O)[C@H](Cc1ccc(-c2ccccc2)cc1)NCP(=O)(Oc1ccccc1)Oc1ccccc1 | 225
31 | COc1cccc(OP(=O)(CN[C@@H](Cc2ccc(-c3ccccc3)cc2)C(=O)NCCC(=O)O)Oc2cccc(OC)c2)c1 | 240
32 | CCCCCCCC(=O)OC(OP(=O)(O)CNC(Cc1ccc(-c2ccccc2)cc1)C(=O)NCCC(=O)OCC)C(C)C (configuration not stated) | 50
33 | CC(C)c1ccc(OP(=O)(CN[C@@H](Cc2ccc(-c3ccccc3)cc2)C(=O)NCCC(=O)O)Oc2ccc(C(C)C)cc2)cc1 | 40
34 | CCOC(=O)CCNC(=O)C(Cc1ccc(-c2ccccc2)cc1)NCP(=O)(OC(OC(=O)C(C)C)C(C)C)OC(OC(=O)C(C)C)C(C)C (configuration not stated) | 97
35 | Cc1ccc(OP(=O)(CN[C@@H](Cc2ccc(-c3ccccc3)cc2)C(=O)NCCC(=O)O)Oc2ccc(C)cc2)cc1 | 31
36 | CCCc1ccc(OP(=O)(CN[C@@H](Cc2ccc(-c3ccccc3)cc2)C(=O)NCCC(=O)O)Oc2ccc(CCC)cc2)cc1 | 18
37 | CCOC(=O)CCNC(=O)C(Cc1ccc(-c2ccccc2)cc1)NCP(=O)(OC(OC(=O)CC)C1CCCCC1)OC(OC(=O)CC)C1CCCCC1 (configuration not stated) | 64
38 | CCC(=O)OC(C)OP(=O)(CNC(Cc1ccc(-c2ccccc2)cc1)C(=O)NCCC(=O)O)OC(C)OC(=O)CC (configuration not stated) | 283
39 | CCN(CC)C(=O)COC(=O)CCNC(=O)[C@H](Cc1ccc(-c2ccccc2)cc1)NCP(=O)(Oc1ccccc1)Oc1ccccc1 | 135
40 | CCOC(=O)CCNC(=O)C(Cc1ccc(-c2ccccc2)cc1)NCP(=O)(OCOC(=O)C(C)(C)C)OCOC(=O)C(C)(C)C (configuration not stated) | 816
41 | CCN(CC)C(=O)COC(=O)CCNC(=O)[C@H](Cc1ccc(-c2ccccc2)cc1)NCP(=O)(O)Oc1ccccc1 | 9
42 | COc1ccc(OP(=O)(CN[C@@H](Cc2ccc(-c3ccccc3)cc2)C(=O)NCCC(=O)O)Oc2ccc(OC)cc2)cc1 | 5
43 | CCC(=O)OC(OP(=O)(CNC(Cc1ccc(-c2ccccc2)cc1)C(=O)NCCC(=O)O)OC(OC(=O)CC)C(C)C)C(C)C (configuration not stated) | 380
44 | O=C(CCNC(=O)[C@H](Cc1ccc(-c2ccccc2)cc1)NCP(=O)(Oc1ccccc1)Oc1ccccc1)OCc1ccccc1 | 75
45 | O=C(O)CCNC(=O)[C@H](Cc1ccc(-c2ccccc2)cc1)NCP(=O)(O)Oc1ccccc1 | 41
46 | CC(C)(C)C(=O)OCOP(=O)(CNC(Cc1ccc(-c2ccccc2)cc1)C(=O)NCCC(=O)O)OCOC(=O)C(C)(C)C (configuration not stated) | 322
47 | CC(C)N(C(=O)COC(=O)CCNC(=O)[C@H](Cc1ccc(-c2ccccc2)cc1)NCP(=O)(O)Oc1ccccc1)C(C)C | 5

Reference: ChEMBL document CHEMBL1127330, “N-Phosphonomethyl dipeptides and their phosphonate prodrugs, a new generation of neutral endopeptidase (NEP, EC 3.4.24.11) inhibitors” (J Med Chem, 1994)
